Compound activity from PubChem BioAssay.
AI-2 QS modul: Vibrio harveyi AI-2 quorum sensing modulation; activity change, % at 7.5 µM; Vibrio harveyi JMH597 AI-2 luminescence/OD600 ratio, 9 h; hits give low values; strain lacks LuxN and CqsS sensors; 0 = neutral-control median; hit rate 0.4% among 300,000; AID 2094; in the data active means activity change below about -75%, passing the limit was not always enough;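 further: luminescence divided by OD600 gain over 9 h not by final OD600 alone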
PHOSPHO1 block: PHOSPHO1 (human) inhibition | AID 1565 | inhibition, % at 13.3 µM | hit rate 1.1% among 290,000 | Q8TCT1 | recombinant PHOSPHO1, absorbance phosphatase assay; in the data active means inhibition above about 60%
Target sequence (Q8TCT1 whole entry, looked up): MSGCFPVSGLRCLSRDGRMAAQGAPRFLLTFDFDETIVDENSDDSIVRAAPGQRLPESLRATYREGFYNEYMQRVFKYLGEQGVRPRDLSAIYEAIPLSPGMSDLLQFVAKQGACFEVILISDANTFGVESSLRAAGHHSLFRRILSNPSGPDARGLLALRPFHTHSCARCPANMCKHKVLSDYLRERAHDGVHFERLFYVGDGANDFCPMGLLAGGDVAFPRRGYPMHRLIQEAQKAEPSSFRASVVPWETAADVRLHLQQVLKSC
HSF1 activator: increases HSF-1 driven luciferase reporter signal. activation, % at 9 µM. hit rate 1.7% among 300,000. NIH3T3-HGL HSF-1 luciferase reporter, MG132, 8 h; 100% = twice DMSO control signal. AID 504408;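 active means mean replicate activation of at least 50% with a set share of replicates each reaching 50%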
core dimer inh: HCV core protein dimerization inhibition | TR-FRET GST/Flag-core106 dimerization, 1536-well | hit rate 0.33% among 300,000 | inhibition, % at 5 µM;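 active means inhibition above the mean of all tested compounds plus 3 SD, set per screening campaign, cut at about 45% in these data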
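Assay system: tagged HCV core106 pair (GST and Flag); medium: KF-containing HEPES buffer, pH 7.45, DTT, CHAPS, BSA; also added: Eu donor and XL665 acceptor anti-tag antibodies; dosing: 5 µM single dose; timing: compound-protein-antibody incubation 4 h at 22.5 °C; signal: TR-FRET 671 and 617 nm emission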
HSF1 inhib: HSF1 inhibition | activity change, negative = inhibition, % at 7.5 µM (by protocol) | NIH3T3-HGL HSE-luciferase, MG132-induced, luminescence 8 h; hits give low values | hit rate 0.77% among 300,000;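 active means more than half of replicate wells show activity change below -50%, luminescence cut by over half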;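 further: luciferase reports HSF-1 transcriptional activity via heat shock element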
ALR H2O2 inh: human ALR oxidase inhibition via reduced H2O2; P55789; purified ALR, DTT oxidation, H2O2 HRP-luminol luminescence; inhibition, % (no concentration beside the values); hit rate 3.8% among 290,000; AID 485317;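 active means mean replicate inhibition above about 79%, with every replicate also reaching it, limit read from the data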
Target sequence (P55789 whole entry, looked up): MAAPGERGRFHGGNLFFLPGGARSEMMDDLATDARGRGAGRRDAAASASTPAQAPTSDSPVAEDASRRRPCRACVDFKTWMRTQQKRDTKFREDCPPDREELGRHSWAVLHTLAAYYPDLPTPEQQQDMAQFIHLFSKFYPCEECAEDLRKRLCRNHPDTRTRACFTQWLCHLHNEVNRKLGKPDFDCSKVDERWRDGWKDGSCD
Numbers stand for hits; i = inactive; ? = inconclusive; nt = not tested or not shown. Compounds with a hit are over-represented: about 6.8% of the library has one in this group of screens.

SMILES	AI-2 QS modul	PHOSPHO1 block	HSF1 activator	core dimer inh	HSF1 inhib	ALR H2O2 inh
Nc1ccc(C(=O)OCC(=O)NC(=O)c2ccccc2)cc1[N+](=O)[O-]	i	nt	i	i	i	i
O=C(/C=C/c1ccc[nH]1)c1ccccc1	i	i	i	i	i	97
COc1ccccc1CCNC(=O)CSc1nnc2ccc(-c3ccncc3)nn12	i	i	i	i	i	i
Cc1ccc(OCc2nnc(SCCN3CCOCC3)n2C)cc1	i	73.5	i	i	i	i
C[C@@H]1CN([C@H](C)CO)C(=O)Cc2cc(NC(=O)Nc3ccccc3)ccc2O[C@@H]1CN(C)Cc1ccc2c(c1)OCO2	nt	nt	nt	nt	nt	i
C(#Cc1c(-c2ccsc2)sc2ccccc12)c1ccsc1	nt	nt	nt	nt	nt	i
COC(=O)c1[nH]c2ccc(Br)cc2c1NC(=O)CN1CCCc2ccccc21	i	i	57	i	i	i
CC(=O)Nc1nc2c(s1)CCc1ccccc1-2	i	i	i	i	i	i
COc1ccc(C(=O)Nc2cc3c(cc2Cl)OCCCO3)cc1	i	i	53	i	i	i
Cc1nc(-c2ccc([N+](=O)[O-])cc2)nc2[nH]ccc(=O)c12	i	i	i	nt	i	i
CN(Cc1ccccc1)Cc1c(O)ccc2ccccc12	i	i	i	i	i	i
Cc1cc2cc(CCNC(=O)C(=O)c3c[nH]c4ccccc34)c(=O)[nH]c2cc1C	i	i	i	i	-63	i
CN(C)c1ccc(C=Nc2ccccc2)cc1	i	i	i	i	i	i
C[C@]12C(=O)N(c3ccc(F)cc3)C(=O)N1[C@H]1c3ccccc3OC[C@@H]1[C@H]2c1ccccc1	nt	nt	nt	nt	nt	i
C(=N\n1cnnc1)/c1ccc(N2CCOCC2)cc1	i	i	i	i	i	i
Cc1cc(=O)[nH]c(SCC(=O)Nc2nnc(SCc3ccccc3)s2)n1	i	i	i	i	i	i
O=C(c1ccco1)[C@@H]1[C@@H]2C(=O)N(c3ccccc3)C(=O)[C@@H]2C2c3ccccc3C=CN21 (stereo partly specified)	i	84.3	i	i	i	i
CC1CCN(c2ccc(C(F)(F)F)cc2N)CC1	i	i	i	i	i	98
O=C(/C=C/c1ccco1)NCC1COc2ccccc2O1 (stereo unspecified)	i	i	i	i	i	i
COc1ccc(NC(=O)c2ccccc2N2C(=O)C3C4C=CC(C5CC45)C3C2=O)c(OC)c1 (stereo unspecified)	i	i	i	i	i	i
COc1ccnc(N2CCN(c3ccccc3)CC2)c1C#N	i	i	i	i	i	99
O=C(CSc1nnc(-c2ccc3c(c2)OCCO3)o1)N1CCCC1	i	i	i	i	i	99.3
O=C(Nc1c2c(nc3ccccc13)CCCC2)c1cccc([N+](=O)[O-])c1	i	i	i	i	i	i
CNC(=O)/C(C#N)=C/c1ccc(OCCOc2ccccc2)cc1	i	i	i	nt	i	i
COc1ccc(OCCSc2nc3ccccc3n2CC(=O)O)cc1	i	i	i	i	i	i
SMILES	AI-2 QS modul	PHOSPHO1 block	HSF1 activator	core dimer inh	HSF1 inhib	ALR H2O2 inh
CCCCn1c(-c2cccnc2)n[nH]c1=S	i	i	i	i	i	i
Cc1nn(C(C)C(=O)N/N=C/c2ccc(N(C)C)cc2)c(C)c1[N+](=O)[O-] (stereo unspecified)	i	i	i	i	i	99
C=CC[N+]1(CC(=O)NCc2ccc(NC(C)=O)cc2)CCOCC1	i	i	i	i	i	i
COC/C=C/C1=CC2=CC(=O)C(C)(OC(=O)c3cnc4ccccc4n3)C(=O)C2=CN1c1ccc(CO)cc1 (stereo unspecified)	i	i	i	56	i	i
O=C(CSc1ccc(-c2ccccc2)nn1)c1cccs1	i	i	i	i	i	92
Cc1cccc(NC(=O)CSc2ncnc3nc[nH]c23)c1C	i	99	i	i	i	i
CCNc1nc(NCC)n2c(SCC(=O)c3ccc(C(C)C)cc3)nnc2n1	i	i	51	i	i	i
Cc1ccc(-c2nnc(-c3ccc4c(c3)OCO4)o2)cc1	i	i	i	i	i	i
Cn1ccnc1SCC(=O)Nc1nc2ccccc2s1	i	i	i	i	i	?
CN(CCCN1CCOCC1)C(=O)c1cc(COc2cccc(C(F)(F)F)c2)on1	i	i	i	i	i	i
CCOC(=O)[C@@H]1[C@H]2COc3ccccc3[C@@H]2N2C(=O)N(c3ccccc3)C(=O)[C@]12C	i	i	i	i	i	i
CS(=O)(=O)c1ccc2nc(NC(=O)c3ccc(N4C(=O)CCC4=O)cc3)sc2c1	i	i	i	i	i	nt
CC1Cc2ccccc2N1C(=O)CSc1nnc(Cc2ccccc2)n1CCc1ccccc1 (stereo unspecified)	i	i	i	nt	i	nt
CC1=C/C(=C/N(C)C)C(=O)O1	i	i	i	i	i	i
CCn1c(CC(=O)Nc2ccccc2)nnc1SCc1nc2ccccc2c(=O)[nH]1	i	i	i	i	i	i
CC(C)Cc1ccc(/C=C/C(=O)N2CCCCC2)cc1	i	i	58	i	i	i
COc1cc(/C(C)=N/NC(=O)CSc2nnc(C)s2)ccc1O	i	i	i	i	i	95
COCCCNC(=S)Nc1ccccc1[N+](=O)[O-]	i	60	i	i	i	i
O=C(Nc1ccc(Br)cc1Cl)c1ccc2c(=O)n3c(nc2c1)CCC3	i	nt	55	i	i	i
O=C(Nc1ccc(N2CCOCC2)c(Cl)c1)c1ccc([N+](=O)[O-])o1	i	i	141	nt	i	nt
CCOc1ccccc1CN1CCNC(=O)C1CC(=O)NCc1nccn1CC (stereo unspecified)	i	i	67	i	i	i
Cc1cc(C)nc(/N=c2/ssnc2Cl)c1	i	i	i	i	i	nt
COc1cc(/C=C(\C#N)C(=O)c2c[nH]c3ccccc23)cc(OC)c1O	i	i	i	i	i	99.4
CCOC(=O)c1c(-c2ccc(C)cc2)csc1NC(=O)CCN1CC(C)OC(C)C1 (stereo unspecified)	i	i	i	i	i	97
Cc1cccc(OCCOCCSc2ncccn2)c1	i	i	i	i	i	i
SMILES	AI-2 QS modul	PHOSPHO1 block	HSF1 activator	core dimer inh	HSF1 inhib	ALR H2O2 inh
O=C(/C=C/c1ccc(O)cc1)c1c(O)cc(O)cc1O	i	i	i	i	i	98
O=C(CN1CCN(Cc2ccccc2)CC1)N/N=C/c1cccnc1	i	i	i	i	i	i
Nc1nc(-c2ccc3ccccc3c2)cs1	i	i	67.3	i	i	97.7
O=C(Nc1ccc2c(c1)OCO2)c1ccccn1	nt	nt	nt	nt	nt	i
Cc1ccc(NC(=O)CCC(=O)N/N=C/c2ccc(O)cc2)cc1	i	i	i	i	i	95
Cc1ccccc1Cn1c(NC2CCCC2)nc2c1c(=O)[nH]c(=O)n2C	i	nt	i	i	i	i
CCS(=O)(=O)NCC(c1ccco1)N1CCN(c2ccccc2)CC1 (stereo unspecified)	i	i	i	i	i	93
COc1ccc(/C=N/OC/C(O)=C(\C#N)c2nc3ccccc3[nH]2)cc1OC	i	i	i	i	i	nt
Cc1nnc(SCC(=O)Nc2nc(-c3ccc(F)cc3)cs2)[nH]c1=O	i	i	i	i	i	99
